Source: ChEMBL document CHEMBL2331516, “Synthesis and structure-activity relationships of 5,6,7-substituted pyrazolopyrimidines: discovery of a novel TSPO PET ligand for cancer imaging” (J Med Chem, 2013)

Tests used:
[1] = Lipophilicity, log P of the compound at pH 7.5 by reversed phase HPLC analysis; type: physicochemical; conditions: buffer
Summary of the method: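 Retention times were set relative to catechol and calibrated against standards of known log P using a polynomial log P vs log RRT curve. Injections were done in triplicate and averaged.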

Translocator protein = Translocator protein (Rattus norvegicus, UniProt P16257); assay: Displacement of [3H]-PK 11195 from TSPO in rat C6 cell lysates after 2 hrs by scintillation counting analysis; type: cell-free
Summary of the method: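 Rat C6 glioma cells washed in PBS and freeze-thawed three times in HEPES/mannitol/sucrose lysis buffer with protease inhibitors and MgCl2, pH 7.4 (lysate 0.5 mg/mL). Reaction stopped by filtration onto PEI-presoaked filters, then scintillation counting.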

[2] = Drug excretion in Wistar rat urine at 1.0 to 1.5 mCi after 90 mins by NaI well counting analysis in presence of 2-(5,7-diethyl-2-(4-(2-fluoroethoxy)phenyl)pyrazolo[1,5-a]-pyrimidin-3-yl)-N,N-diethylacetamide; type: ADME, tissue-based; conditions: in vivo, 1.5 h
Summary of the method: (§1)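 Rats received 1.0–1.5 mCi radiotracer. Unlabelled analog (10 mg/kg) was injected 30 min after tracer as a displacement challenge. Tissues taken and counted in a NaI well counter. %ID/g derived from sample weight and radioactivity.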

Rattus norvegicus [3] = organism: Rattus norvegicus; assay: Biodistribution in Wistar rat small bowel at 1.0 to 1.5 mCi after 60 mins by NaI well counting analysis; type: ADME, organism-based, Small intestine; conditions: in vivo, 1 h
Summary of the method: (§2)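 Radiotracer given to rats; 14 tissues plus urine taken 60 min after a 1.0–1.5 mCi injection. Each sample weighed and its radioactivity counted in a NaI well counter. %ID/g derived from weight and radioactivity.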

Spleen [4] = assay: Biodistribution in Wistar rat spleen at 1.0 to 1.5 mCi after 60 mins by NaI well counting analysis; type: ADME, organism-based; conditions: in vivo, 1 h; summary of the method: as §2
Kidney [5] = assay: Drug uptake in Wistar rat kidney at 1.0 to 1.5 mCi after 90 mins by NaI well counting analysis in presence of 2-(5,7-diethyl-2-(4-(2-fluoroethoxy)phenyl)pyrazolo[1,5-a]-pyrimidin-3-yl)-N,N-diethylacetamide; type: ADME, tissue-based; conditions: in vivo, 1.5 h; summary of the method: as §1
Testes = assay: Biodistribution in Wistar rat testes at 1.0 to 1.5 mCi after 60 mins by NaI well counting analysis; type: ADME, organism-based, Testis; conditions: in vivo, 1 h; summary of the method: as §2
Rattus norvegicus [6] = organism: Rattus norvegicus; assay: Biodistribution in Wistar rat stomach at 1.0 to 1.5 mCi after 60 mins by NaI well counting analysis; type: ADME, organism-based; conditions: in vivo, 1 h; summary of the method: as §2
Harderian gland = assay: Drug uptake in iv dosed C6 cells bearing Wistar rat harderian glands after 90 mins by PET imaging analysis; type: ADME, organism-based; conditions: in vivo, 1.5 h
Summary of the method: (§3)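 Male Wistar rats stereotactically inoculated in the right hemisphere with 1.0×10^5 C6 glioma cells two weeks before imaging, with venous and arterial catheters placed. Tumors confirmed by 4.7-T MRI. PET/CT followed within 24 h, with tracer given via jugular catheter during the scan.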

Rattus norvegicus [7] = organism: Rattus norvegicus; assay: Biodistribution in Wistar rat skeletal muscle at 1.0 to 1.5 mCi after 60 mins by NaI well counting analysis; type: ADME, organism-based, Muscle tissue; conditions: in vivo, 1 h; summary of the method: as §2
Muscle tissue = assay: Drug uptake in Wistar rat muscle at 1.0 to 1.5 mCi after 90 mins by NaI well counting analysis in presence of 2-(5,7-diethyl-2-(4-(2-fluoroethoxy)phenyl)pyrazolo[1,5-a]-pyrimidin-3-yl)-N,N-diethylacetamide; type: ADME, tissue-based; conditions: in vivo, 1.5 h; summary of the method: as §1
Brain [8] = assay: Drug uptake in iv dosed C6 cells bearing Wistar rat brain after 90 mins by PET imaging analysis; type: ADME, organism-based; conditions: in vivo, 1.5 h; summary of the method: as §3
Colon = assay: Biodistribution in Wistar rat colon at 1.0 to 1.5 mCi after 60 mins by NaI well counting analysis; type: ADME, organism-based; conditions: in vivo, 1 h; summary of the method: as §2
[9] = Drug uptake in iv dosed C6 cells bearing Wistar rat olfactory epithelium after 90 mins by PET imaging analysis; type: ADME, organism-based; conditions: in vivo, 1.5 h; summary of the method: as §3
Heart [10] = assay: Drug uptake in Wistar rat heart at 1.0 to 1.5 mCi after 90 mins by NaI well counting analysis in presence of 2-(5,7-diethyl-2-(4-(2-fluoroethoxy)phenyl)pyrazolo[1,5-a]-pyrimidin-3-yl)-N,N-diethylacetamide; type: ADME, tissue-based; conditions: in vivo, 1.5 h; summary of the method: as §1
Kidney [11] = assay: Biodistribution in Wistar rat kidney at 1.0 to 1.5 mCi after 60 mins by NaI well counting analysis; type: ADME, organism-based; conditions: in vivo, 1 h; summary of the method: as §2
Liver [12] = assay: Drug uptake in Wistar rat liver at 1.0 to 1.5 mCi after 90 mins by NaI well counting analysis in presence of 2-(5,7-diethyl-2-(4-(2-fluoroethoxy)phenyl)pyrazolo[1,5-a]-pyrimidin-3-yl)-N,N-diethylacetamide; type: ADME, tissue-based; conditions: in vivo, 1.5 h; summary of the method: as §1
[13] = Drug uptake in iv dosed C6 cells bearing Wistar rat tumor after 90 mins by PET imaging analysis; type: ADME, organism-based, Neoplasm; conditions: in vivo, 1.5 h; summary of the method: as §3
Rattus norvegicus [14] = organism: Rattus norvegicus; assay: Biodistribution in Wistar rat skull at 1.0 to 1.5 mCi after 60 mins by NaI well counting analysis; type: ADME, organism-based; conditions: in vivo, 1 h; summary of the method: as §2
Lung [15] = assay: Drug uptake in Wistar rat lung at 1.0 to 1.5 mCi after 90 mins by NaI well counting analysis in presence of 2-(5,7-diethyl-2-(4-(2-fluoroethoxy)phenyl)pyrazolo[1,5-a]-pyrimidin-3-yl)-N,N-diethylacetamide; type: ADME, tissue-based; conditions: in vivo, 1.5 h; summary of the method: as §1
[16] = Ratio of total distribution volume in C6 cells bearing Wistar rat tumor to total distribution volume in C6 cells bearing Wistar rat brain; type: ADME, cell-based
Lung [17] = assay: Biodistribution in Wistar rat lung at 1.0 to 1.5 mCi after 60 mins by NaI well counting analysis; type: ADME, organism-based; conditions: in vivo, 1 h; summary of the method: as §2
Rattus norvegicus [18] = organism: Rattus norvegicus; assay: Stability in C6 cells bearing Wistar rat plasma at 1.5 mCi after 90 mins by radio-HPLC analysis; type: ADME, organism-based; conditions: c6, 1.5 h
Summary of the method: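 Arterial blood (200 μL) drawn at 2, 12, 30, 60 and 90 min after 1.5 mCi radiotracer. Plasma extracted with acetonitrile/water 7/1 and centrifuged. Supernatant run on reversed-phase radio-HPLC with 0.1 M ammonium acetate pH 10/acetonitrile (30/70).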

Spleen [19] = assay: Drug uptake in Wistar rat spleen at 1.0 to 1.5 mCi after 90 mins by NaI well counting analysis in presence of 2-(5,7-diethyl-2-(4-(2-fluoroethoxy)phenyl)pyrazolo[1,5-a]-pyrimidin-3-yl)-N,N-diethylacetamide; type: ADME, tissue-based; conditions: in vivo, 1.5 h; summary of the method: as §1
[20] = Drug uptake in iv dosed C6 cells bearing Wistar rat tongue after 90 mins by PET imaging analysis; type: ADME, organism-based; conditions: in vivo, 1.5 h; summary of the method: as §3
Brain [21] = assay: Biodistribution in Wistar rat brain at 1.0 to 1.5 mCi after 60 mins by NaI well counting analysis; type: ADME, organism-based; conditions: in vivo, 1 h; summary of the method: as §2
Rattus norvegicus [22] = organism: Rattus norvegicus; assay: Biodistribution in Wistar rat whole blood at 1.0 to 1.5 mCi after 60 mins by NaI well counting analysis; type: ADME, organism-based; conditions: in vivo, 1 h; summary of the method: as §2
Heart [23] = assay: Biodistribution in Wistar rat heart at 1.0 to 1.5 mCi after 60 mins by NaI well counting analysis; type: ADME, organism-based; conditions: in vivo, 1 h; summary of the method: as §2
Liver [24] = assay: Biodistribution in Wistar rat liver at 1.0 to 1.5 mCi after 60 mins by NaI well counting analysis; type: ADME, organism-based; conditions: in vivo, 1 h; summary of the method: as §2
[25] = Drug metabolism in Wistar rat plasma at 130 to 200 MBq, iv after 12 mins by radio-HPLC analysis; type: ADME, organism-based; conditions: read-out: Drug metabolism
[26] = Displacement of [3H]-flunitrazepam from CBR in Wistar rat cerebral cortex membranes after 2 hrs by scintillation counting analysis; type: cell membranes, Membrane
Summary of the method: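 Male Wistar rat cerebral cortex homogenized in ice-cold PBS pH 7.4 (5.0 mg/mL protein). Incubated with 0.6 nM [3H]flunitrazepam (final) and ligand at 10⁻⁵ to 10⁻⁷ M for 2 h at 25 °C. Reaction stopped by filtration onto PEI-presoaked filters, then scintillation counting of bound activity.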

Sequence of Translocator protein (P16257 whole entry, looked up): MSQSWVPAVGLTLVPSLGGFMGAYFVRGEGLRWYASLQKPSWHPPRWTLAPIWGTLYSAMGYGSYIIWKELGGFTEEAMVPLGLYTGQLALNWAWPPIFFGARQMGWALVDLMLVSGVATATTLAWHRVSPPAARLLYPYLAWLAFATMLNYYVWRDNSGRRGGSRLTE

## CCN(CC)C(=O)Cc1c(-c2ccc(OCCF)cc2)nn2c(C)c(C)c(C)nc12
[1]
  logP: 2.47
Translocator protein
  Ki: 83 nM

## CCN(CC)C(=O)Cc1c(-c2ccc(OCCF)cc2)nn2c(C)c(Cl)c(C)nc12
[1]
  logP: 2.55
Translocator protein
  Ki: 67.9 nM

## CCN(CC)C(=O)Cc1c(-c2ccc(OC)cc2)nn2c(C)c(CC(C)=O)c(C)nc12
[1]
  logP: 2.57
Translocator protein
  Ki: 201 nM

## CCN(CC)C(=O)Cc1c(-c2ccc(OCCF)cc2)nn2c(C(C)C)cc(C(C)C)nc12
[1]
  logP: 2.73
Translocator protein
  Ki: > 500 nM

## CCN(CC)C(=O)Cc1c(-c2ccc(OC)cc2)nn2c(C)c(Cl)c(C)nc12
[1]
  logP: 2.99
Translocator protein
  Ki: 55.4 nM

## CCN(CC)C(=O)Cc1c(-c2ccc(OC)cc2)nn2c(C)c(C)c(C)nc12
[1]
  logP: 2.45
Translocator protein
  Ki: 93.7 nM

## CCc1cc(CC)n2nc(-c3ccc(OCC[18F])cc3)c(CC(=O)N(CC)CC)c2n1
[2]
  Drug excretion: Active
Rattus norvegicus [3]
  Drug uptake: Active
Spleen [4]
  Drug uptake: Active
Kidney [5]
  Drug uptake: Not Active
Testes
  Drug uptake: Active
Rattus norvegicus [6]
  Drug uptake: Active
Harderian gland
  Drug uptake: Active
Rattus norvegicus [7]
  Drug uptake: Active
Muscle tissue
  Drug uptake: Active
Brain [8]
  Drug uptake: Active
Colon
  Drug uptake: Active
[9]
  Drug uptake: Active
Heart [10]
  Drug uptake: Not Active
Kidney [11]
  Drug uptake: Active
Liver [12]
  Drug uptake: Active
[13]
  Drug uptake: Active
Rattus norvegicus [14]
  Drug uptake: Active
Lung [15]
  Drug uptake: Not Active
[16]
  Ratio: 6
Lung [17]
  Drug uptake: Active
Rattus norvegicus [18]
  Stability: Stable
Spleen [19]
  Drug uptake: Not Active
[20]
  Drug uptake: Active
Brain [21]
  Drug uptake: Active
Rattus norvegicus [22]
  Ct: Not Active
Heart [23]
  Drug uptake: Active
Liver [24]
  Drug uptake: Active

## CCc1cc(CC)n2nc(-c3ccc(OC)cc3)c(CC(=O)N(CC)CC)c2n1
[1]
  logP: 2.84
Translocator protein
  Ki: 0.18 nM

## CCN(CC)C(=O)Cc1c(-c2ccc(OC)cc2)nn2c(C)cc(C)nc12
[1]
  logP: 2.4

## CCc1c(C)nc2c(CC(=O)N(CC)CC)c(-c3ccc(OCCF)cc3)nn2c1C
[1]
  logP: 2.53
Translocator protein
  Ki: 277 nM

## CCN(CC)C(=O)Cc1c(-c2ccc(OCCF)cc2)nn2c(C)c(CC(C)=O)c(C)nc12
[1]
  logP: 2.07
Translocator protein
  Ki: 252 nM

## CCN(CC)C(=O)Cc1c(-c2ccc(OCC[18F])cc2)nn2c(C)cc(C)nc12 [DPA-714 F-18]
[25]
  metabolised at 0.2 h: 30%

## CCN(CC)C(=O)Cc1c(-c2ccc(OC)cc2)nn2c(C(C)C)cc(C(C)C)nc12
[1]
  logP: 2.98
Translocator protein
  Ki: > 500 nM

## CCN(CC)C(=O)Cc1c(-c2ccc(OCCF)cc2)nn2c(C)cc(C)nc12 [DPA-714]
[1]
  logP: 2.12

## CCc1c(C)nc2c(CC(=O)N(CC)CC)c(-c3ccc(OC)cc3)nn2c1C
[1]
  logP: 2.78
Translocator protein
  Ki: 157 nM

## CCc1cc(CC)n2nc(-c3ccc(OCCF)cc3)c(CC(=O)N(CC)CC)c2n1
[1]
  logP: 2.5
[26]
  Ki: > 10000 nM
Translocator protein
  Ki: 0.27 nM
